Where two headings read alike, the source gives them in different places.
Assays:
[1] = tested on: C. difficile strain 630 spores; experiment: Prevention of murine CDI after C. difficile spore challenge; format: in vivo, mice; details: 50 mg/kg oral gavage, three doses; for CDI signs in spore-challenged mice: 10^8 CFU spores; for Time to clinical endpoint: clinical endpoint > 6 on CDI severity scale
CYP3A4 = CYP3A4 (Homo sapiens, UniProt P08684); experiment: Vivid CYP3A4 Green screening assay with P450 BACULOSOMES
Chain of CYP3A4 (P08684 whole entry): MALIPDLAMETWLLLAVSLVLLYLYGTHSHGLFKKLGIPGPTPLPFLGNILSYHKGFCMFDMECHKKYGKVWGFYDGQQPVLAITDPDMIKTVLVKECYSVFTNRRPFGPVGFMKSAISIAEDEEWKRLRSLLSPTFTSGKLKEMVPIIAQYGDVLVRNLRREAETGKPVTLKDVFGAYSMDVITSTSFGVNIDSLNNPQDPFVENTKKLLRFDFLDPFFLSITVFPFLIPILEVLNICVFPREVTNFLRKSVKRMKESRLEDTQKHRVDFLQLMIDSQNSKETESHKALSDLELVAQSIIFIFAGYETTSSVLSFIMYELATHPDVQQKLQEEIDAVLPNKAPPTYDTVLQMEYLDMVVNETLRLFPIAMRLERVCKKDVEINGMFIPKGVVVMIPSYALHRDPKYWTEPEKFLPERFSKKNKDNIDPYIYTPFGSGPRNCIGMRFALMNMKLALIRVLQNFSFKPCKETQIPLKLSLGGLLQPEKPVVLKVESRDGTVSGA

Caco-2 monolayers = details: cited from earlier work
C. difficile [2] = details: cited from earlier work
[3] = 24 hours, both conditions; cited from earlier work
C. difficile [4] = details: cited from earlier work; remark: listed apart in the source
Bifidobacterium longum = details: 24 hours, pure culture; cited from earlier work
[5] = tested on: murine GI microbiota (feces); experiment: Metabolism of CamSA by fecal microbiota; format: in vitro ADME, mice
Lactobacillus gasseri = details: 24 hours, pure culture; cited from earlier work
[6] = Effect of cholestyramine feed on CamSA in liver of cpx mice; format: in vivo; details: 22 hours post-CamSA
In short: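 Cefoperazone-treated mice, individually housed, were fed chow with 4% w/w (n=3) or 0% w/w (n=4) cholestyramine from 24 h before test compound dosing until the end. At 22 h post-dose, livers with attached gallbladders were harvested, stored at −20 °C, then homogenised. Acetonitrile was added to precipitate protein, and samples were centrifuged and filtered (0.2 μm). Analysis was by RP-HPLC-MS on a PSDVB column with isocratic 40% ACN, 5 mM ammonium acetate, 0.1% formic acid.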

C. difficile spores [7] = details: in vitro and in vivo; cited from earlier work
[8] = Fecal excretion of CamSA and mSA after oral CamSA in cpx and non-cpx mice; format: in vivo
[9] = CamSA and mSA in liver, blood, kidney and chyme after oral CamSA; format: in vivo, mice; details: for Highest concentration found in the liver: 50 mg/kg oral CamSA, calculated; for Total administered CamSA recovered from feces, organs and chyme: semi-quantitative; for Amount recovered from chyme as fraction of total dosed CamSA: all five time points together
[10] = Interaction with cholestyramine resin in vitro and recovery from the resin; format: physicochemical; details: for Binding to cholestyramine resin in vitro: 20 mg/ml cholestyramine, overnight, 37°C
C. difficile spores [11] = experiment: In vitro C. difficile spore germination assay; format: cell-based, Clostridioides difficile

C[C@H](CCC(=O)Nc1cccc(S(=O)(=O)O)c1)[C@H]1CC[C@H]2[C@@H]3CC[C@@H]4C[C@H](O)CC[C@]4(C)[C@H]3C[C@H](O)[C@]12C [7-deoxy-CamSA]
CDI signs in spore-challenged mice [1]: only moderate CDI signs

C[C@H](CCC(=O)Nc1cccc(S(=O)(=O)O)c1)[C@H]1CC[C@H]2[C@@H]3[C@H](O)C[C@@H]4C[C@H](O)CC[C@]4(C)[C@H]3CC[C@]12C [12-deoxy-CamSA]
CDI severity score [1]: > 6
Time to clinical endpoint [1]: 48 hours post-challenge

C[C@H](CCC(=O)Nc1cccc(S(=O)(=O)O)c1)[C@H]1CC[C@H]2[C@@H]3[C@H](O)C[C@@H]4C[C@H](O)CC[C@]4(C)[C@H]3C[C@H](O)[C@]12C [CamSA]
IC50 (CYP3A4; read-out: IC50 on CYP3A4 activity, assuming inhibition of CYP3A4, triplicate): 0.62 ± 0.11 mM
Intestinal permeability (Caco-2 monolayers): limited intestinal permeability
Effect on mean time of death of infected animals (C. difficile [2]; CamSA alone): double the mean time of death
Prevention of CDI onset (C. difficile [2]; CamSA alone): unable to prevent the onset of CDI
Hamsters protected, no CDI symptoms a month post-challenge (C. difficile [2]; CamSA with sub-clinical doses of vancomycin): 70%
Degradation in artificial gastric or intestinal juices [3]: no CamSA degradation was observed
Acute toxicity (C. difficile [4]; CamSA-treated mice): did not indicate any signs of acute toxicity or damage to GI tissue
Prevention of CDI symptoms (C. difficile [4]; single 50 mg/kg dose): completely prevent CDI symptoms
CamSA hydrolyzed (Bifidobacterium longum): approximately 80%
Hydrolysis of CamSA to cholate and mSA ([5]; GI microbiota of mice not treated with antibiotics): slowly hydrolyzed
Degradation of CamSA by recovered microbiota ([5]; feces collected one week after last antibiotic dose, data not shown): degraded CamSA at a similar rate as feces from animals that had never received antibiotics
CamSA hydrolyzed (Lactobacillus gasseri): approximately 80%
CDI signs in spore-challenged mice [1]: little to no signs of CDI
Detection in liver ([6]; 0% cholestyramine feed): detected CamSA from liver samples from three of the four mice
Detection in liver ([6]; 4% cholestyramine feed): unable to detect
Effect on taurocholate-mediated C. difficile spore germination (C. difficile spores [7]): potent inhibitor
Retention of intact compound in the animal ([8]; antibiotic-treated mouse): 7 days post-administration
Start of CamSA excretion in feces ([8]; cpx mice): around 6 hours post-administration
Time of second fecal excretion maximum ([8]; cpx mice): 32 hours post-administration
Fraction of total dosed CamSA recovered from feces ([8]; cpx mice, 50 mg/kg oral, over a week): approximately 30%
Detection in feces ([8]; non-cpx mice): low levels of intact CamSA
Maximum amount recovered from feces at a single time point relative to cpx mice ([8]; non-cpx mice): four-fold lower
Fraction of total dosed drug recovered from feces, mSA plus CamSA ([8]; non-cpx mice, 50 mg/kg oral, over a week): approximately 15%
Highest concentration found in the liver [9]: approximately 140 μM
Total administered CamSA recovered from feces, organs and chyme ([9]; cpx animals): approximately 40%
Detection in kidney ([9]; cpx mice): negligible amounts
Total amount recovered from liver relative to feces (less) ([9]; cpx mice): approximately 10 fold
Amount recovered from chyme as fraction of total dosed CamSA ([9]; cpx mice): 10%
Detection in blood ([9]; cpx mice, any time point): unable to detect
Time of peak hepatic concentration ([9]; cpx mice, one animal per time point): 22 h
CamSA and mSA recovered from chyme relative to blood (higher) ([9]; mouse, in vivo): 300 fold
CamSA and mSA recovered from chyme relative to other organs (higher) ([9]; mouse, in vivo): at least 10 fold
Total administered CamSA recovered from feces, organs and chyme ([9]; non-cpx animals): ~25%
Detection in blood ([9]; non-cpx mice): not detected
Total combined CamSA and mSA recovered from liver relative to feces (less) ([9]; non-cpx mice): approximately 10 fold
Binding to cholestyramine resin in vitro [10]: nearly complete sequestration
Recovery from cholestyramine resin ([10]; 0.5 N aqueous HCl, absence of feces): less than 1%
Recovery from cholestyramine resin ([10]; 0.5 N ethanolic HCl, absence of feces): up to 75%
Recovery from cholestyramine resin ([10]; 0.5 N ethanolic HCl, presence of fecal matter): less than 10%

C[C@H](CCC(=O)[O-])[C@H]1CC[C@H]2[C@@H]3[C@H](O)C[C@@H]4C[C@H](O)CC[C@]4(C)[C@H]3C[C@H](O)[C@]12C.[Na+] [cholate, Sodium cholate, reference compound]
Effect on C. difficile spore germination in vitro (C. difficile spores [11]): could stimulate spore germination
Time to clinical endpoint [1]: ≤ 48 hours post-challenge

Nc1cccc(S(=O)(=O)O)c1 [mSA, metanilic acid]
IC50 (CYP3A4): 17.5 ± 1.1 mM
Effect on C. difficile spore germination in vitro (C. difficile spores [11]): neither induced nor inhibited
Time to clinical endpoint [1]: ≤ 48 hours post-challenge
Detection in feces ([8]; cpx mice, any time point): not observed
Amount recovered from feces relative to CamSA from the same animals (higher) ([8]; non-cpx mice): approximately 40 fold
Time of first large peak in feces ([8]; non-cpx mice, after CamSA administration): ≤ 12 h
Highest concentration found in the liver [9]: approximately 20 μM
Detection in kidney ([9]; cpx mice): detected
Detection in blood ([9]; cpx mice, any time point): unable to detect
Amount recovered from chyme relative to amount recovered from feces ([9]; non-cpx mice): about 85%
Detection in blood ([9]; non-cpx mice): only detected in blood at the 22-hour time point
Detection in kidney ([9]; non-cpx mice): only detected in kidney at the 12-hour time point
Amount recovered from chyme as fraction of total dosed CamSA ([9]; non-cpx mice, detected as mSA): 13%
Binding to cholestyramine resin in vitro [10]: bound completely
Reversibility of binding to cholestyramine ([10]; stripping under strong acidic conditions): irreversible

— publication PMC7770080 (Biochemical pharmacology, 2020)
